High-throughput results (PubChem BioAssay)
Most compounds without a hit are left out; they make up all but 2.7% or so of the library.
DTT redox prof – compounds producing H2O2 with reducing agent – biochemical, NIH compound library profiling, artefact control for MLSCN library redox annotation, primary screen | 200,000 tested, 0.03% active | activation, % at 10 µM | AID 878 | DTT-dependent redox cycling H2O2, phenol red/HRP absorbance; 100% = 100 µM peroxide control, 0% = buffer;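 active = activation of at least 50% relative to the plate's high and low controls in the primary single-dose screen; inactive = activation below 50%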;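 note: compound incubated with DTT at 0.8 mM final as the reducing agent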
FLuc inh counter – Photinus pyralis luciferase inhibition counter-screen; P08659; ATPLite firefly luciferase biochemical luminescence, 10 min; inhibition, % at 10 µM; 200,000 tested, 1.5% active; AID 1006;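 active = inhibition above about 50% when tested at 10 µM, limit read from the data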
Measles CPE – protection of cells from measles virus. Measles virus-infected cells, CPE protection, absorbance. protection (pct of control), % at 4 µM. 140,000 tested, 1.5% active. AID 841; in the data active = protection mostly above about 24%, no sharp cut-off; inactive = mostly below about 26%
FLuc stim CS – firefly luciferase counter-screen for stimulation assays; activation factor at 10 µM; ATPlite luciferase biochemical, luminescence, 10 min; 0 = ATP-free wells, 1 = DMSO control; 200,000 tested, under 10 active; P08659;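 active = luciferase activation factor, scaled between plate controls, of at least 2 with compound at 10 µM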
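System: Luciferase/luciferin detection reagent, cell-free biochemical luciferase assay | Medium: PBS buffer for ATP | Dosing: Test compounds dosed from 2 mM stocks in 100% DMSO | Timing: 10 min at ambient temperature | Signal: Luminescence measurement of luciferase light output | Evaluation: Luciferase activation, seen as luminescence increase over controls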
ABCB1 block – inhibitors of human ABCB1 transporter, ABCG2 counter-screen | P08183 | CCRF-Adr cells, JC-1 efflux, flow cytometry | inhibition, % at 6.6 µM | 190,000 tested, 0.067% active | AID 1326; in the data active = inhibition above about 40%;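 note: higher value means more JC-1 retained so stronger ABCB1 efflux block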
ABCG2 inh – inhibitors of human ABCG2 transporter, ABCB1 counter-screen; Q9UNQ0; IgMXP3 cells, JC-1 efflux, flow cytometry; inhibition, % at 6.6 µM; 190,000 tested, 0.1% active;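 active = inhibition above 80%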
Target sequence (Q9UNQ0 whole entry, looked up): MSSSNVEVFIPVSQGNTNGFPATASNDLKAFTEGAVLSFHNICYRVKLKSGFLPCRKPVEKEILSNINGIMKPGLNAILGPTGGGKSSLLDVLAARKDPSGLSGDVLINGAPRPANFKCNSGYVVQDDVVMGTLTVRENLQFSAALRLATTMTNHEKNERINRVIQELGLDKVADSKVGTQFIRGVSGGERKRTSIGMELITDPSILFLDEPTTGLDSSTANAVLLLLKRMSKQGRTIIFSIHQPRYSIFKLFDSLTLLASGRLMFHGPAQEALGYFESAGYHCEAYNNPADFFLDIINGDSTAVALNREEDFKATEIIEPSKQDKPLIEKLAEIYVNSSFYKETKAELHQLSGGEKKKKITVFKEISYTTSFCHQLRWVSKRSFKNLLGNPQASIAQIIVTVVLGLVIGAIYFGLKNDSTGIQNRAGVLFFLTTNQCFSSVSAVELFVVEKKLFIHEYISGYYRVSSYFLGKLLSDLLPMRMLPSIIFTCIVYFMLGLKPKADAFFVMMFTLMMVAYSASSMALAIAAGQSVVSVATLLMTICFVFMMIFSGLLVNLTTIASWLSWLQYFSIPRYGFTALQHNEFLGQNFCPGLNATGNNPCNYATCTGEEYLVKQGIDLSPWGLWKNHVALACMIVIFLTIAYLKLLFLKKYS
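Measure – % inhibition of efflux relative to nicardipine and DMSO · Test system – ABCG2 IgMXP3 and barcoded ABCB1 CCRF-Adr cell mix · Control set – nicardipine as high control, DMSO as low control · Compound – one concentration, 6.6 µM final · Signal – flow cytometry of retained JC-1 fluorescence · Timing – 10 min exposure at 25 °C with rotation, no wash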
Large screens that a line does not name were inactive.

COC(=O)c1cnn2c1C(=O)N(Cc1cccs1)CC2	none (no result: Measles CPE)
O=C(N/N=C/c1cccc([N+](=O)[O-])c1)c1ccc2c(c1)OCCO2	FLuc inh counter 84
O=C(CN(Cc1ccco1)C(=O)CNS(=O)(=O)c1ccc(F)cc1)NCCc1ccccc1	Measles CPE 39
CCOC(=O)c1sc(-c2ccccc2)nc1C	none (no result: Measles CPE)
Cc1ccc2nc(-c3ccc(SCC(=O)Nc4nc(C)cs4)nc3)[nH]c2c1	none (no result: ABCB1 block)
CCn1c(-c2cc(-c3cc(C)ccc3C)nc3ccccc23)n[nH]c1=S	none
C=CCNC(=O)COc1c(C)ccc(C)c1C	none (no result: Measles CPE)
Cc1nnc(Sc2nc3ccccc3o2)c2ccccc12	Measles CPE 26
CCOc1ccccc1Nc1nc(N)nc(CSc2nccc(C)n2)n1	Measles CPE 24
COCCn1c(N)c(C(=O)NS(=O)(=O)c2ccc(C)cc2)c(=O)[nH]c1=O	none (no result: Measles CPE)
COCCNC(=O)c1ccccc1NC(=O)CCSc1ccccc1	none (no result: Measles CPE)
COc1ccc(C(c2nnnn2CS(=O)(=O)c2ccc(C)cc2)N2CCN(Cc3ccccc3)CC2)cc1 (configuration not stated)	none (no result: FLuc inh counter, Measles CPE, FLuc stim CS, ABCB1 block, ABCG2 inh)
CCCC(=O)Nc1ccc(Cl)c(NC(=O)c2cccnc2Cl)c1	none
CC1CCCN(c2ccc3nc4ccccc4c(=O)n3n2)C1 (configuration not stated)	FLuc inh counter 93.8 (no result: Measles CPE)
COc1cccc(C(=O)Nc2nc(-c3ccc(S(=O)(=O)N4CCOCC4)cc3)cs2)c1	none
O=C(Cc1cccc2ccccc12)Nc1ccc(N2CCOCC2)cc1	none (no result: Measles CPE)
CCOc1ccc(-c2nc(C)c(C(C)=O)n2O)cc1	FLuc inh counter 64
O=C(Cc1coc2ccc3ccccc3c12)Nc1nnc(C2CC2)s1	Measles CPE 56
Cc1[nH]n(-c2ccccc2)c(=O)c1/C=N\NC(=O)C1COc2ccccc2O1 (configuration not stated)	FLuc inh counter 93
CCOC(=O)Cc1c(C)nc2cc(C)nn2c1C	none
O=C(CCN1C(=O)c2ccccc2C1=O)N(CCO)Cc1ccccc1	none
CN1CCN(NC(=O)c2ccc(COc3ccccc3Br)o2)CC1	none (no result: Measles CPE)
CCCCSc1ccc2nc(-c3ccc(C#N)cc3)cn2c1	Measles CPE 43
COC(=O)c1cc(NC(=O)CC2SCCNC2=O)cc(C(=O)OC)c1 (configuration not stated)	Measles CPE 48
COCCCN=C1NN=C(c2cc(C)n(-c3ccccc3)c2C)CS1	none
O=C(O)c1ccccc1Nc1ccc([N+](=O)[O-])cc1	Measles CPE 82.6
O=C(CN1CCN(C(=O)c2ccco2)CC1)Nc1cc(Cl)ccc1Cl	Measles CPE 69.1
COc1ccccc1NC(=S)N1CCN(C(=O)C2CCCO2)CC1 (configuration not stated)	none (no result: Measles CPE)
COc1ccc(CN(C(=O)Cn2nnc(-c3ccc(C)o3)n2)C(C(=O)NCC2CCCO2)c2ccco2)cc1 (configuration not stated)	none (no result: Measles CPE)
FC(F)Sc1nc(-c2ccccc2)c(-c2ccccc2)n1C(F)F	Measles CPE 34
CCCCNC(=O)C1CCN(S(=O)(=O)N2CCOCC2)CC1	none (no result: Measles CPE)
Cc1ccccc1CN(C)C(C)C(=O)Nc1ccccc1F (configuration not stated)	none (no result: Measles CPE)
CCOCC(=O)N1CCN(c2ccccc2OC)CC1	none (no result: Measles CPE)
O=C(Nc1ccccc1)Nc1ccc(C(=O)N2CCOCC2)cc1	FLuc inh counter 55
Fc1ccc(F)c(C2=NNC(=Nc3ccccc3F)SC2)c1	none
Cc1cccc2cc(CN(CCN(C)C)C(=S)Nc3ccccc3)c(=O)[nH]c12	none (no result: ABCB1 block)
CCOCN(C(=O)Cn1c(CO)nc2ccccc21)c1c(C)cccc1CC	Measles CPE 35
O=C(CSc1ccc(-c2nc3ccccc3[nH]2)cn1)Nc1ccc2c(c1)OCCO2	none
C=CCn1c(SCC(=O)N2CCc3ccccc3C2)nc2sc(C)cc2c1=O	Measles CPE 32.8
COc1ccc(-c2cc(C(=O)Nc3cc(C)on3)no2)cc1	none (no result: Measles CPE)
Nc1c(C2=NCCO2)nnn1Cc1ccccc1	Measles CPE 41
CN(Cc1ccc(-n2cccn2)cc1)Cc1nc(-c2cnccn2)no1	none (no result: Measles CPE)
CCOc1ccc(CN2CCC(C(=O)N3CCN(c4ccccc4F)CC3)CC2)cc1OC	none
COCC(=O)Nc1cc(Cl)ccc1C	none (no result: Measles CPE)
Cc1ccc(S(=O)(=O)N(C)C)cc1NC(=O)CCNC(=O)c1ccccc1Cl	Measles CPE 54
CCOCCCNc1nc2c(c(=O)n(C)c(=O)n2C)n1CCCc1ccccc1	Measles CPE 66.8
Cc1nc2cc(NC(=O)Nc3cccc4ccccc34)ccc2n1C	FLuc inh counter 56 (no result: Measles CPE)
Cc1cc(C(=O)Nc2ccccn2)cs1	FLuc inh counter 57
COc1ccccc1NC(=O)c1ccc(NC(=O)CN2CCCC2)cc1	none (no result: Measles CPE)
Cc1cc(N2CCCCC2)n2ncc(-c3ccccc3)c2n1	FLuc inh counter 67
COc1cccc2c(=O)n(CC(=O)N3CCCCC3)ccc12	none
Cc1ccc(S(=O)(=O)Nc2c3ccccc3nc(=O)n2-c2ccccc2)cc1	Measles CPE 35
COCCn1c(SCC(=O)N2CCc3ccccc3C2)nc2ccccc2c1=O	Measles CPE 32.4
COc1ccc(NC(=O)C2CC(=O)OC23CCOC(C)(C)C3)cc1 (configuration not stated)	none
O=C(CSc1nnc(NC(=O)c2ccc3c(c2)OCO3)s1)NCc1ccco1	FLuc inh counter 91.0 (no result: Measles CPE)
CCc1ccc2oc(-c3ccc(OC)cc3)cc(=Nc3cccc(C(=O)O)c3)c2c1	FLuc inh counter 51 (no result: Measles CPE)
CC(=N/O)/C(C)=N\NC(=O)c1ccccn1	FLuc inh counter 51.2 (no result: Measles CPE)
O=C1N/C(=N/O)S/C1=C\c1ccccc1-n1cccn1	none (no result: Measles CPE)
CC1=NN(c2nc3ccccc3[nH]2)C(=O)/C1=C/N(C)C	FLuc inh counter 94 (no result: Measles CPE)
COc1ccc2c(c1)CC/C2=N\OC(=O)c1ccccc1C	FLuc inh counter 75 (no result: Measles CPE)
CCOC(=O)C1Cc2ccccc2CN1 (configuration not stated)	none
CC(=O)c1ccc(NC(=O)c2ccn[nH]2)cc1	FLuc inh counter 60
COCCOC(=O)CSc1ncccc1-c1nc2cc(C)c(C)cc2[nH]1	FLuc inh counter 74.8 (no result: Measles CPE)
O=C(Nc1ccccc1)c1ccn[nH]1	none
CCn1nnnc1SCC(=O)N1CCOCC1	Measles CPE 28
Cc1cccc(NC(=O)CSc2nnc(CNC(=O)c3ccc(S(=O)(=O)N(C)C)cc3)n2-c2cccc(C)c2)c1	none
Cc1ccc(Cl)cc1NC(=O)Cn1cccc1	Measles CPE 70
Nc1[nH]c(N=NC(=O)c2ccccc2)c2ccccc12	FLuc inh counter 60.8
Nc1ccc2nc(-c3ccccc3)sc2c1	FLuc inh counter 90.0
COc1ccccc1N1CCN(C(=O)COc2ccc(S(=O)(=O)NC(C)C)cc2)CC1	none (no result: Measles CPE)
Cn1c(C(=O)NCC2CCCO2)cc2oc3ccccc3c21 (configuration not stated)	none
Cc1cc2nc(-c3ccc(SCC(=O)Nc4ccc5c(c4)OCCO5)nc3)[nH]c2cc1C	FLuc inh counter 81
COC(=O)CC(NC(=O)c1ccc(C)cc1)c1ccc2c(c1)OCO2 (configuration not stated)	none
CC(=O)Nc1cc(ON=C(C)C)cc([N+](=O)[O-])c1	Measles CPE 47
